How the values were obtained:
3T3-L1 [1] = experiment: In vitro glucose transport activity in 3T3-LI adipocytes at 3 uM concentration.; type: functional, Mus musculus
In short: (§1)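 Differentiated 3T3-L1 adipocytes, no added insulin, treated in triplicate for 18 h with compound at 3, 10 or 30 µM. Glucose transport expressed as % (relative to untreated); values are means of triplicate runs, significance by one-tailed independent Student's t-test.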

3T3-L1 [2] = experiment: In vitro glucose transport activity in 3T3-LI adipocytes at 10 uM concentration.; type: functional, Mus musculus; in short: as §1
3T3-L1 [3] = experiment: In vitro glucose transport activity in 3T3-LI adipocytes at 30 uM concentration.; type: functional, Mus musculus; in short: as §1
Mus musculus [4] = experiment: Mean body weight measured in genetically altered obese diabetic mice(db/db) at 100 mg/kg at 24 hr postdose; type: functional
In short: (§2)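 Obese diabetic C57BL/KS-db/db mice, single dose at t = 0, n = 8 per group (n = 5 for parent compound). Body weight recorded per mouse at 0 and 24 h; food intake reported as g/mouse/day. Vehicle used as negative control, metformin as positive control.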

Mus musculus [5] = experiment: Change in plasma glucose levels measured in genetically altered obese diabetic mice(db/db) at 100 mg/kg at 24 hr postdose; type: functional
Mus musculus [6] = experiment: Change in plasma glucose levels measured in genetically altered obese diabetic mice(db/db) at 100 mg/kg at 3 hr postdose; type: functional
Mus musculus [7] = experiment: Food intake measured in genetically altered obese diabetic mice(db/db) at 100 mg/kg dose; type: functional; in short: as §2
Mus musculus [8] = experiment: Mean body weight measured in genetically altered obese diabetic mice(db/db) at 100 mg/kg at 0 hr postdose; type: functional; in short: as §2
Mus musculus [9] = experiment: Food intake measured in genetically altered obese diabetic mice(db/db) at 100 mg/kg dose; 6 animals died; type: functional
Mus musculus [10] = experiment: Mean body weight measured in genetically altered obese diabetic mice(db/db) at 30 mg/kg at 0 h postdose; type: functional; in short: as §2
Mus musculus [11] = experiment: Change in plasma glucose levels measured in genetically altered obese diabetic mice(db/db) at 30 mg/kg at 3 hr postdose; type: functional
Mus musculus [12] = experiment: Mean body weight measured in genetically altered obese diabetic mice(db/db) at 30 mg/kg at 24 h postdose; type: functional; in short: as §2
Mus musculus [13] = experiment: Change in plasma glucose levels measured in genetically altered obese diabetic mice(db/db) at 30 mg/kg at 24 hr postdose; type: functional
Mus musculus [14] = experiment: Food intake measured in genetically altered obese diabetic mice(db/db) at 30 mg/kg dose; type: functional; in short: as §2
Mus musculus [15] = experiment: Food intake measured in genetically altered obese diabetic mice(db/db) at 100 mg/kg dose; 2 animals died; type: functional
Mus musculus [16] = experiment: Mean body weight measured in genetically altered obese diabetic mice(db/db) at 30 mg/kg at 0 hr postdose; type: functional; in short: as §2
Mus musculus [17] = experiment: Mean body weight measured in genetically altered obese diabetic mice(db/db) at 30 mg/kg at 24 hr postdose; type: functional; in short: as §2

SMILES | Glucose transport (3T3-L1 [1]) [%] | Glucose transport (3T3-L1 [2]) [%] | Glucose transport (3T3-L1 [3]) [%] | Mean body weight (Mus musculus [4]) [g mouse-1] | Change (Mus musculus [5]) [%] | Change (Mus musculus [6]) [%] | Food intake (Mus musculus [7]) [g mouse-1 day-1] | Mean body weight (Mus musculus [8]) [g mouse-1] | also measured
COC(=O)c1c2ccccc2[n+](C)c2c1[nH]c1ccccc12.[I-] | 63 | 159 | 371 |  |  |  |  |  | 
C[n+]1c2ccccc2c(I)c2[nH]c3ccc(F)cc3c21.[Cl-] | 115 | 117 | 0.92 | 41.8 | -13.2 | -33.1 | 2.7 | 42.2 | 
C[n+]1c2ccc(F)cc2cc2[nH]c3ccccc3c21.[Cl-] | 253 | 360 | 443 | 41.9 | -34.5 | -42.5 | 0.5 | 43.8 | 
CCCC[n+]1c2ccccc2cc2[nH]c3ccccc3c21.[Cl-] | 561 | 868 | 490 | 45.8 | -2.2 | -33.8 |  | 45.8 | Food intake (Mus musculus [9]): 2.6 g mouse-1 day-1; Mean body weight (Mus musculus [10]): 38.7 g mouse-1; Change (Mus musculus [11]): 4%; Mean body weight (Mus musculus [12]): 38.6 g mouse-1; Change (Mus musculus [13]): -22%; Food intake (Mus musculus [14]): 6 g mouse-1 day-1
C[n+]1c2ccccc2cc2[nH]c3ccccc3c21.[I-] [CRYPTOLEPTINE IODIDE] | 134 | 163 | 287 |  |  |  |  |  | 
C[n+]1c2ccc(F)cc2c(Cl)c2[nH]c3ccccc3c21.[Cl-] | 142 | 224 | 3.3 |  |  |  |  |  | 
C[n+]1c2ccccc2c(Sc2ccc(Cl)cc2)c2oc3ccccc3c21.O=S(=O)([O-])C(F)(F)F | 118 | 142 | 141 |  |  |  |  |  | 
C[n+]1c2ccccc2cc2[n-]c3ccccc3c21.Cl [CRYPTOLEPINE HYDROCHLORIDE] | 148 | 305 | 359 | 39.8 | -43.1 | -16.4 | 0.9 | 41 | 
CC[n+]1c2ccccc2cc2[nH]c3ccccc3c21.[Cl-] | 197 | 228 | 404 | 43.3 | -26.5 | -23.2 |  | 44.6 | Change (Mus musculus [11]): -7.7%; Food intake (Mus musculus [15]): 1 g mouse-1 day-1; Mean body weight (Mus musculus [16]): 41.7 g mouse-1; Change (Mus musculus [13]): -4.1%; Food intake (Mus musculus [14]): 5.1 g mouse-1 day-1; Mean body weight (Mus musculus [17]): 41.2 g mouse-1
C[n+]1c2ccccc2c(Cl)c2[nH]c3ccccc3c21.[Cl-] | 107 | 101 | 0.33 |  |  |  |  |  | 
COc1cccc2cc3[nH]c4ccccc4c3[n+](C)c12.[Cl-] | 237 | 486 | 543 | 37.1 | -58.3 | -8.3 | 2 | 38.4 | 
C[n+]1c2c(c(Cl)c3ccccc31)Cc1ccccc1-2.O=S(=O)([O-])C(F)(F)F | 125 | 119 | 297 |  |  |  |  |  | 
C[n+]1c2ccc(F)cc2c(-c2ccccc2)c2[nH]c3ccccc3c21.[Cl-] | 281 | 215 | 116 | 40.4 | -4.9 | -11.2 | 5.1 | 40.5 | 
C[n+]1c2c(c(Sc3ccc(Cl)cc3)c3ccccc31)Cc1ccccc1-2.O=S(=O)([O-])C(F)(F)F | 108 | 110 | 122 |  |  |  |  |  | 
C[n+]1c2ccccc2c(Cl)c2sc3ccccc3c21.O=S(=O)([O-])C(F)(F)F | 96 | 100 | 110 |  |  |  |  |  | 
C[n+]1c2ccc(F)cc2c(Nc2ccccc2)c2[nH]c3ccccc3c21.[Cl-] | 325 | 208 | 0.9 | 44.2 | -10.7 | -10.5 | 3.2 | 44.8 | 
C[n+]1c2ccc(F)cc2c(Sc2ccc(Cl)cc2)c2[nH]c3ccccc3c21.[Cl-] | 128 | 154 | 13 |  |  |  |  |  | 
C[n+]1c2ccccc2c(Cl)c2[nH]c3cccc(F)c3c21.[Cl-] | 143 | 457 | 6.4 |  |  |  |  |  | 
C[n+]1c2ccccc2c(Cl)c2[nH]c3ccc(-c4ccccc4)cc3c21.[Cl-] | 122 | 190 | 16 |  |  |  |  |  | 
C[n+]1c2ccccc2c(Cl)c2oc3ccccc3c21.O=S(=O)([O-])C(F)(F)F | 119 | 114 | 107 | 41.1 | -20.8 | -17.9 | 4.9 | 40.6 | 
C[n+]1c2ccc(F)cc2c(Oc2ccccc2)c2[nH]c3ccccc3c21.[Cl-] | 140 | 207 | 0.39 | 45.2 | -7.5 | -11.8 | 1.6 | 46.6 | 
Fc1ccc(C[n+]2c3ccccc3cc3[nH]c4ccccc4c32)cc1.[Cl-] | 168 | 248 | 323 | 39 | -9.7 | -36.3 | 3.1 | 40.2 | 
C[n+]1c2ccc(Cl)cc2c(Cl)c2[nH]c3ccccc3c21.[Cl-] | 108 | 138 | 215 |  |  |  |  |  | 
COC(=O)c1c2ccccc2[n+](C)c2c3ccccc3n(C)c12.[I-] | 155 | 207 | 260 |  |  |  |  |  | 
[Cl-].c1ccc(C[n+]2c3ccccc3cc3[nH]c4ccccc4c32)cc1 | 611 | 781 | 161 | 38.9 | -20 | -15 | 5.1 | 39.3 | 
C[n+]1c2ccccc2cc2[nH]c3cc(Cl)c(Br)cc3c21.[Cl-] | 104 | 127 | 0.1 | 44.6 | -18.9 | -33 | 2.8 | 45.5 | 
C[n+]1c2ccccc2c(Cl)c2[nH]c3cc(F)ccc3c21.[Cl-] | 107 | 159 | 6 |  |  |  |  |  | 
C[n+]1c2ccccc2c(I)c2[nH]c3c(F)cccc3c21.[Cl-] | 129 | 255 | 0.1 | 41.4 | -32.9 | 19.9 | 0.7 | 43.4 | 
C[n+]1c2cccc(Cl)c2c(Cl)c2[nH]c3ccccc3c21.[Cl-] | 120 | 282 | 352 |  |  |  |  |  | 

— ChEMBL document CHEMBL1131580, “Antihyperglycemic activities of cryptolepine analogues: an ethnobotanical lead structure isolated from Cryptolepis sanguinolenta” (1998)
